For four molecules, inhibition results are on record in ChEMBL document CHEMBL1147839, “New highly hydrosoluble and not self-aggregated perylene derivatives with three and four polar side-chains as G-quadruplex telomere targeting agents and telomerase inhibitors” (Bioorg Med Chem Lett, 2007).

For assay [1], the species on record is Homo sapiens. Nature of the assay: Inhibition of human telomerase at 2 uM after 2 hrs by TRAP assay. A digest of the protocol: (§1)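 Modified TRAP with TSG4 substrate primer (0.4 μM) and 50 μM dNTPs in TRAP buffer (pH 8.3, 1.5 mM MgCl2, 68 mM KCl, 0.05% Tween 20, 1 mM EGTA). The mix was heated 90 C 10 min, then iced. Drug was preincubated 2 h at 30 C. SKN-Be neuroblastoma cell extract was added for 30 min at 30 C, then phenol/chloroform extraction. PCR (30 cycles) used 32P-TSG4, CXext primer and Taq. Runs done at least three independent times.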

The species named for assay [2] is Homo sapiens. As to the kind of experiment: Inhibition of human telomerase at 10 uM after 2 hrs by TRAP assay. A digest of the protocol:
as §1

The species named for assay [3] is Homo sapiens. Nature of the assay: Inhibition of human telomerase at 20 uM after 2 hrs by TRAP assay. The procedure, abridged: as §1
Assay [4] is filed under the species Homo sapiens. As to the kind of experiment: Inhibition of human telomerase at 5 uM after 2 hrs by TRAP assay. A digest of the protocol: as §1

What is called inhibition is the drop in the measured response relative to a control, in per cent. For `CN(C)CCCNc1cc2c3c(ccc4c5c(Br)cc6c7c(ccc(c1c34)c75)C(=O)N(CCCN(C)C)C6=O)C(=O)N(CCCN(C)C)C2=O`, the inhibition in assay [1] was 18%; in assay [2] it was 55%; in assay [3] it was 59%; in assay [4], 49%.
The corresponding values for `CN(C)CCCNc1cc2c3c(ccc4c5c(NCCCN(C)C)cc6c7c(ccc(c1c34)c75)C(=O)N(CCCN(C)C)C6=O)C(=O)N(CCCN(C)C)C2=O` are 8%, 54%, 54% and 41%.
For `CN(C)CCCNc1cc2c3c(ccc4c5ccc6c7c(ccc(c1c34)c75)C(=O)N(CCCN(C)C)C6=O)C(=O)N(CCCN(C)C)C2=O`, in that order: 24%, 57%, 59% and 39%.
Turning to `CN(C)CCCNc1cc2c3c(cc(NCCCN(C)C)c4c5ccc6c7c(ccc(c1c34)c75)C(=O)N(CCCN(C)C)C6=O)C(=O)N(CCCN(C)C)C2=O`, the inhibition was 12% in assay [1], 56% in assay [2], 59% in assay [3] and 47% in assay [4].
